In publication PMC10501872 (Acta Pharmaceutica Sinica. B, 2023):

Key:
TLR4 [1] = biological target: T1, TLR4 (Homo sapiens, UniProt O00206); test: Surface plasmon resonance, hTLR4; format: binding; conditions: SPR
Procedure, shortened: (§1)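 For SPR chip coating, human TLR2 was expressed in insect H5 cells and diluted in PBS to 1 mg/mL. Commercial human TLR4 protein was diluted in PBS to 0.1 mg/mL.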
Target sequence in this assay (O00206 24-631 limits assumed): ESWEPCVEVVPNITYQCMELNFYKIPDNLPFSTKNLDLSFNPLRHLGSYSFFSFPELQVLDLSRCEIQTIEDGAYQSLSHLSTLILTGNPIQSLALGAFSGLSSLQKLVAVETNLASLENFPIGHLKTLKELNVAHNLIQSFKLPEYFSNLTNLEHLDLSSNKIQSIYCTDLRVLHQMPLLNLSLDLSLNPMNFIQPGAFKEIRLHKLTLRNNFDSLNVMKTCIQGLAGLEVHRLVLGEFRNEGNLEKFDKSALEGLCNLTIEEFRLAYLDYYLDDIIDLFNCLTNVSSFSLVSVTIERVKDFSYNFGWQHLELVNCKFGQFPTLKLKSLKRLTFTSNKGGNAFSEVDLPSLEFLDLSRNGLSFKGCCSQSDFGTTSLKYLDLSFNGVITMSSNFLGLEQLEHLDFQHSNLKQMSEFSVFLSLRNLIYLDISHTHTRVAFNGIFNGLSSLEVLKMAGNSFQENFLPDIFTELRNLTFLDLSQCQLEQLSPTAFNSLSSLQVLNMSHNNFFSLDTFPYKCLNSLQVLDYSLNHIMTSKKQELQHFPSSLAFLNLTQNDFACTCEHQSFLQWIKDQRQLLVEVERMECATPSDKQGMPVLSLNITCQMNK

TLR2 [2] = biological target: T2, TLR2 (Homo sapiens, UniProt O60603); test: Surface plasmon resonance, hTLR2; format: binding
T2 sequence (O60603 21-784): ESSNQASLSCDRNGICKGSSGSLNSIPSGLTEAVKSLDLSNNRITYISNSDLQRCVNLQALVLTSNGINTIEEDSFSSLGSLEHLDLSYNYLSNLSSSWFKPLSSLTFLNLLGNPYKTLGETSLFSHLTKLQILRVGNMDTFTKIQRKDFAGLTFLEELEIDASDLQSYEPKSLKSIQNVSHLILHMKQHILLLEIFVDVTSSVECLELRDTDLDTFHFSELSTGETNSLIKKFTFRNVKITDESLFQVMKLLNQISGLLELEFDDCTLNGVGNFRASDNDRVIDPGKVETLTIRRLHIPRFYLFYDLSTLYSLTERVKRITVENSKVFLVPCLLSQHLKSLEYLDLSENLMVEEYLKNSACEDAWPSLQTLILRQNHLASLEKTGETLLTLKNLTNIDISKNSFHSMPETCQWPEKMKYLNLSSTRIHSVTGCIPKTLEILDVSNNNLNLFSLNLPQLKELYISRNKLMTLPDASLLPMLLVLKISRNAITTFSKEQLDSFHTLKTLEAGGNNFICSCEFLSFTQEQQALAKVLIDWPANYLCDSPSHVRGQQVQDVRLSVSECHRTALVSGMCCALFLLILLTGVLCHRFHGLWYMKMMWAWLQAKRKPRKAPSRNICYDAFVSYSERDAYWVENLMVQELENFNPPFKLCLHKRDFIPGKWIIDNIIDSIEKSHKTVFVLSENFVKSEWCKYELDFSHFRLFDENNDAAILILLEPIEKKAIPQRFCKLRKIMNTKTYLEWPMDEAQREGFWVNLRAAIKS
Procedure, shortened: as §1

KM mice = test: Toxicity studies in vivo; set-up: species or system mouse; conditions: 250 mg/kg oral on Day 1, 3 and 5; Day 7
Procedure, shortened: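 Male and female KM mice (6–8 weeks) were split into control and treated groups of 10 (half male). Test compound was given orally on Days 1, 3 and 5; controls received the same volume of solvent. Body weight was recorded daily. On Day 7, mice were killed and tissues taken for H&E pathology.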

TLR4 [3] = test: Cytokines ELISA, LPS-treated peritoneal macrophages and THP-1 cells; format: cell-based, human and murine; conditions: LPS 100 ng/mL, 24 h
Procedure, shortened: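 Thioglycolate-elicited peritoneal macrophages from C57BL/6 mice were seeded at 0.5 × 10^6 per well in RPMI 1640 with 10% FBS. THP-1 cells (2.5 × 10^5 cells/mL) were differentiated with 100 nmol/L PMA for 24 h, washed and rested 24 h in fresh medium. Both cell types received LPS (100 ng/mL) plus graded test compound for 24 h at 37 °C. Supernatants were frozen at −80 °C and cytokines quantified by sandwich ELISA against recombinant standards, in triplicate.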

TLR4 [4] = biological target: T1, TLR4; test: Cellular thermal shift assay, TLR4; format: binding; conditions: 20 μmol/L, THP-1 cells
Target sequence in this assay (O00206 24-839): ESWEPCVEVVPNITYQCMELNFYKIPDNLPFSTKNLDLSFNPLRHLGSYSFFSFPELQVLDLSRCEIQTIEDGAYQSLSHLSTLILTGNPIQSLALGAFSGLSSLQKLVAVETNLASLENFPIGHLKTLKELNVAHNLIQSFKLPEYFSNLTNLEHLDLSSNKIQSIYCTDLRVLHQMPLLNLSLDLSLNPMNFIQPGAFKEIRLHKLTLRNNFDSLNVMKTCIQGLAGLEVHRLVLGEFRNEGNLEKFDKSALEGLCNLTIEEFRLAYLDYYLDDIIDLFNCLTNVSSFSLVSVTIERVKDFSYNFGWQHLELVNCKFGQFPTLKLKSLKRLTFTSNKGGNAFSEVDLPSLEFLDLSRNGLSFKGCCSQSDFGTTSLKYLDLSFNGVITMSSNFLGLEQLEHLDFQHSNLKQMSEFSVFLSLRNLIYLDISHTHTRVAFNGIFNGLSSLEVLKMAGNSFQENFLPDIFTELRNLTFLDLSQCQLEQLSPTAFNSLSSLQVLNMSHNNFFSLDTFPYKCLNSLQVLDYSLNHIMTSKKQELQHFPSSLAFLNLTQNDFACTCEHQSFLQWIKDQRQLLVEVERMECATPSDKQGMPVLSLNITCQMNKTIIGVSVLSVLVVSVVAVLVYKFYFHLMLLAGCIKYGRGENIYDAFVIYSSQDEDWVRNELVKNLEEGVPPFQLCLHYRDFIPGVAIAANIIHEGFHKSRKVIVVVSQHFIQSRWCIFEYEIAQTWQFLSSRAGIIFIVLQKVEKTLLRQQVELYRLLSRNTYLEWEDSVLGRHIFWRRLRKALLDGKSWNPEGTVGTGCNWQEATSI

[5] = system: healthy human peripheral blood mononuclear cells (PBMCs); test: Cytokines ELISA, Pam3CSK4-treated PBMCs; format: cell-based; conditions: 5 μmol/L, Pam3CSK4 100 ng/mL, 24 h
Procedure, shortened: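 Human PBMCs were seeded at 0.5 × 10^6 per well in RPMI 1640 with 10% FBS. Test compound plus Pam3CSK4 (100 ng/mL) was added for 24 h at 37 °C, 5% CO2. Supernatants were stored at −80 °C, then assayed by sandwich ELISA with recombinant cytokine standards, in triplicate.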

TLR2 [6] = biological target: T2, TLR2; test: Cellular thermal shift assay, TLR2; format: binding; conditions: 20 μmol/L, THP-1 cells, 45 to 53 °C, especially at 51 °C
TLR2 [7] = biological target: T2, TLR2; test: Competitive combination assay with Rhodamine-Pam3CSK4; format: cell-based; conditions: 1 μmol/L, Rhodamine-Pam3CSK4 800 ng/mL, 4 h
Procedure, shortened: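 HEK-hTLR2 cells (3 × 10^4 per well) were seeded in DMEM with 10% FBS and left overnight. Medium was replaced with DMEM containing 800 ng/mL rhodamine-Pam3CSK4 and 1 μmol/L test compound for 4 h. After three PBS washes, nuclei were stained with DAPI for 5 min, cells were washed again and imaged by confocal microscopy.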

C57Bl/6 mice [8] = test: Cecum ligation and puncture sepsis model; format: in vivo, mouse; conditions: oral 5 and 25 mg/kg 1 h before CLP; serum and lung tissue, 8 h
Procedure, shortened: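 Male C57Bl/6 mice aged 6–8 weeks were used for polymicrobial sepsis by CLP. Test compound was given orally 1 h before surgery; sham-operated mice received the same volume of saline. Serum and lung tissue were taken 8 h after surgery for ELISA.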

TLR2/6 = TLR2/6 (Homo sapiens, UniProt O60603); test: SEAP signaling induced by Pam2CSK4 in HEK-Blue hTLR2 cells; format: cell-based; conditions: Pam2CSK4 100 ng/mL, 24 h
TLR2/6, sequence (O60603 21-784): as the sequence (O60603 21-784) above

mouse primary BMDCs = test: BMDCs activation assay; format: cell-based; conditions: 10 μmol/L
Procedure, shortened: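 BMDCs were generated from femur and tibia marrow of C57BL/6 mice and collected on day 7. They were seeded at 5 × 10^5 per well in RPMI 1640 with 10% FBS and left overnight. Cells then received Pam3CSK4 (300 ng/mL) or LPS (100 ng/mL) plus test compound for 24 h. Harvested cells were stained 30 min for CD86, CD80 and CD11c and read by flow cytometry.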

[9] = system: primary murine peritoneal macrophages; test: Nitric oxide; format: cell-based, mouse; conditions: 10 μmol/L; Pam3CSK4 100 ng/mL, IFN-γ 40 ng/mL
Procedure, shortened: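 Thioglycolate-elicited peritoneal macrophages from 6–8-week C57BL/6 mice were seeded at 1 × 10^6 per well. Cells were exposed to IFN-γ (40 ng/mL) and Pam3CSK4 (100 ng/mL) with test compound for 48 h. Nitrite was read at 570 nm against a sodium nitrite standard curve.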

HEK-Blue hTLR2 cells = test: Cell toxicity assay; format: cell-based, human; conditions: 24 h, CCK-8
Procedure, shortened: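 HEK-hTLR2 cells were seeded at 3 × 10^4 per well in DMEM with 10% FBS and left overnight at 37 °C. Graded concentrations of test compound were added for 24 h at 37 °C. CCK-8 was then added for 1–4 h at 37 °C and absorbance read at 450 nm.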

C57Bl/6 mice [10] = test: Carrageenan-induced paw edema model; format: in vivo, mouse; conditions: at 4 h; for paw swelling (measured by volume): ip prior to carrageenan
Procedure, shortened: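 Male C57Bl/6 mice (6–8 weeks) were randomised into four groups of six. Saline, indomethacin (10 mg/kg ip) or test compound (5 mg/kg ip) was given 1 h before 50 μL 1% carrageenan was injected into the right hind plantar paw. Paw volume was read by plethysmometer at baseline and at 1, 4, 8 and 24 h. At 4 h, paws were weighed and homogenised in 0.5% HTAB phosphate buffer (pH 6.0); supernatant triplicates were assayed with 3,3′-dimethoxybenzidine/1% H2O2 for MPO.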

TLR2 [11] = biological target: T2, TLR2; test: QUANTI-blue SEAP assay, Pam3CSK4-stimulated HEK-Blue hTLR2 cells; format: cell-based
Procedure, shortened: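 HEK-Blue hTLR2 cells (4 × 10^4 per well) were grown 24 h at 37 °C, 5% CO2 in DMEM with 10% FBS, then given fresh medium. Graded test compound and Pam3CSK4 (100 ng/mL) were added for 24 h. Supernatant was mixed 1:1 with QUANTI-Blue, shaken in the dark, and OD620 read at 15–30 min.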

[12] = Pharmacokinetics in rat plasma; format: in vivo; conditions: for AUC: rat plasma; for AUC / half-life: n = 5; for half-life: t1/2, rat plasma
[13] = system: mouse primary peritoneal macrophage; test: Peritoneal macrophage phenotype assay; format: cell-based; conditions: 10 μmol/L
Procedure, shortened: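 Peritoneal macrophages were plated at 1 × 10^6 per well in RPMI 1640 with 10% FBS and left overnight. Cells were treated for 24 h with medium, Pam3CSK4 (100 ng/mL) + IFN-γ (40 ng/mL), or LPS (100 ng/mL) + IFN-γ (40 ng/mL), each with test compound. Cells were trypsinised, stained 30 min for CD86 and CD11b, and analysed by flow cytometry.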

Water solubility = format: physicochemical
C57Bl/6 mice [14] = test: DSS-induced colitis; format: in vivo, mouse; conditions: for weight loss: oral administration, Day 8
Procedure, shortened: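 Colitis was induced with 3.5% DSS in drinking water for 5 days (not in controls), followed by normal water. From Day 2, test compound (5 or 25 mg/kg), dexamethasone (25 mg/kg) or vehicle was given orally. Body weight was recorded daily and mice were killed on Day 8. Colon was lysed in RIPA with protease/phosphatase inhibitors by sonication at 4 °C and spun at 12,000×g for 30 min. IL-6 and TNF-α were measured by ELISA on BCA-equalised protein.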

## COc1ccc2c(=O)oc3c(OC)cc(CC(O)CN(C)C)c4c(=O)oc1c2c34 (stereo not drawn) [SMU-Y6]
TLR4 [1]
  binding signal to recombinant hTLR4 protein: did not detect a binding signal
TLR2 [2]
  Kd: 180 nM
TLR2 [2]; SPR
  time to complete dissociation from TLR2 protein: 500 s
KM mice
  immediate toxicity: did not seem to exhibit immediate toxicity
  pathological analysis of heart, liver, spleen, lung and kidney: no obvious organic damage
TLR4 [3]
  inhibitory activity with regards to TLR4 (TNF-α, IL-6): little or even no inhibitory activity
TLR4 [4]
  thermal stabilization of TLR4: failed to induce the thermal stabilization
[5]
  release of IL-1β: completely inhibited
  release of TNF-α: completely inhibited
TLR2 [6]
  thermal stabilization of TLR2 protein: higher thermal stabilization
TLR2 [7]
  fluorescence intensity of Rhodamine-Pam3CSK4: reduced the fluorescence intensity
C57Bl/6 mice [8]
  production of IL-6 in sepsis: significantly reduced the production
  production of TNF-α in sepsis: significantly reduced the production
TLR2/6
  SEAP signaling induced by Pam2CSK4: suppressed the SEAP signaling
Mouse primary BMDCs
  LPS-induced activation of BMDCs: failed to reverse
Mouse primary BMDCs; Pam3CSK4, 16.6% without compound
  percentage of CD80+ CD86+ cells: 8.1%
[9]
  production of NO induced by Pam3CSK4: significantly reduced
HEK-Blue hTLR2 cells
  cytotoxicity compared with Taspine: reduced toxicity
C57Bl/6 mice [10]
  activity of local myeloperoxidase (MPO) in paw tissue: reversed
  paw swelling (measured by volume): significantly reduced
TLR2 [11]
  IC50: 110 ± 40 nM
TLR2 [11]; vs Taspine
  improvement of activity compared with Taspine: 10 fold
[12]; ip
  Cmax: 208 ± 31.1 ng/mL
  Tmax: 0.25 ± 0.01 h
[12]; ip, AUC0‒t, intraperitoneal injection
  AUC: 1790 ± 410 ng·h/mL
[12]; ip, AUC0‒∞, intraperitoneal injection
  AUC: 2160 ± 600 ng·h/mL
[12]; ip, intraperitoneal injection
  half-life: 9.16 ± 1.11 h
[12]; po
  Cmax: 52.3 ± 5.83 ng/mL
  Tmax: 3 ± 1 h
[12]; po, AUC0‒t, oral administration
  AUC: 619 ± 84.2 ng·h/mL
[12]; po, AUC0‒∞, oral administration
  AUC: 844 ± 184 ng·h/mL
[12]; po, oral administration
  half-life: 11.5 ± 2.7 h
[13]
  polarization induced by LPS and IFN-γ: no effect
Water solubility; vs Taspine
  water solubility relative to Taspine: 20 times
C57Bl/6 mice [14]
  weight loss: reduced weight loss
C57Bl/6 mice [14]; oral, 5 and 25 mg/kg
  IL-6 in local colonic tissue: reduced the production
  TNF-α in local colonic tissue: reduced the production

## CCOC(=O)C1=CCCC[C@H]1S(=O)(=O)Nc1ccc(F)cc1Cl [TAK-242, reference compound]
TLR4 [1]
  binding signal to recombinant hTLR4 protein: exhibited the ability to bind

## COc1ccc2c(=O)oc3c(OC)cc(CCN(C)C)c4c(=O)oc1c2c34 [Taspine, reference compound]
Water solubility
  water solubility: poor water solubility

## C[C@@H]1C[C@H]2[C@@H]3CCC4=CC(=O)C=C[C@]4(C)[C@@]3(F)[C@@H](O)C[C@]2(C)[C@@]1(O)C(=O)CO [dexamethasone, reference compound]
C57Bl/6 mice [14]
  weight loss: reduced weight loss

## COc1ccc2c(c1)c(CC(=O)O)c(C)n2C(=O)c1ccc(Cl)cc1 [indomethacin, reference compound]
C57Bl/6 mice [10]
  activity of local myeloperoxidase (MPO) in paw tissue: reversed
  paw swelling (measured by volume): significantly reduced
